Results published in ChEMBL document CHEMBL1156175, “Synthesis, molecular modeling and biological evaluation of PSB as targeted antibiotics” (Bioorg Med Chem, 2010).
Converted amounts (≈) assume the structure as drawn.

Legend:
Escherichia coli = assay: Antibacterial activity against Escherichia coli ATCC 35218 after 24 hrs by colorimetric method using dye MTT; assay type: functional; conditions: ATCC 35218, 24 h
Method in brief: (§1)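 Mueller–Hinton broth microdilution; compounds from DMSO stock (50 μg/mL) serially diluted in medium; inoculum approx. 10⁵ cfu/mL; 37 °C for 24 h. After visual MIC reading, PBS (0.01 mol/L, pH 7.4) containing 2 mg/mL MTT added, incubated 4–5 h at room temperature, then 12 h at room temperature; OD read at 550 nm. MIC is the average of triplicates.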

[1] = molecular target: T1, 3-oxoacyl-[acyl-carrier-protein] synthase 3 (Escherichia coli, UniProt C3TDZ2); assay: Inhibition of Escherichia coli KAS3 after 1 min assessed as incorporation of 3H signal in the final product by liquid scintillation counter; conditions: in the assay text read “after 25 mins” for “after 1 min”
T1 sequence (C3TDZ2 whole entry): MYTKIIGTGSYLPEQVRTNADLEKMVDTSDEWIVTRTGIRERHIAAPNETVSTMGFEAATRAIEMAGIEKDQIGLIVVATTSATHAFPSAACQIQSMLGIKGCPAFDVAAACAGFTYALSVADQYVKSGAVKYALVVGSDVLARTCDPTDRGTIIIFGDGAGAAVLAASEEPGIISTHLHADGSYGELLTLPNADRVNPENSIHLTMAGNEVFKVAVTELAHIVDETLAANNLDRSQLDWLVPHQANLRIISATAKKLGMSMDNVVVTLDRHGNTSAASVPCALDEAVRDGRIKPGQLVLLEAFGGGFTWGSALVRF
Method in brief: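 His-tagged ecKAS III expressed in E. coli BL21(DE3) (pET30) and purified on Ni–NTA. Reaction in 20 mM sodium phosphate pH 7.0, 0.5 mM DTT, 0.25 mM MgCl₂ with holo-ACP and 1 nM enzyme, preincubated 1 min. Started with acetyl-CoA, NADH and NADPH (0.5 mM each for the last two); run 25 min. Stopped with ice-cold TCA; protein pellet washed and dissolved in NaOH; ³H incorporation read by liquid scintillation. Inhibitors added from DMSO stock, final DMSO ≤2%.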

Staphylococcus aureus = assay: Antibacterial activity against Staphylococcus aureus ATCC 6538 after 24 hrs by colorimetric method using dye MTT; assay type: functional; conditions: ATCC 6538, 24 h; method in brief: as §1
Pseudomonas aeruginosa = assay: Antibacterial activity against Pseudomonas aeruginosa ATCC 13525 after 24 hrs by colorimetric method using dye MTT; assay type: functional; conditions: ATCC 13525, 24 h; method in brief: as §1
Bacillus subtilis = assay: Antibacterial activity against Bacillus subtilis ATCC 6633 after 24 hrs by colorimetric method using dye MTT; assay type: functional; conditions: ATCC 6633, 24 h; method in brief: as §1
[2] = molecular target: T1, 3-oxoacyl-[acyl-carrier-protein] synthase 3; assay: Inhibition of Escherichia coli KAS3 after 25 mins assessed as incorporation of 3H signal in the final product by liquid scintillation counter

| MIC (Escherichia coli) [µg/mL] | IC50 [1] [µM] | MIC (Staphylococcus aureus) [µg/mL] | MIC (Pseudomonas aeruginosa) [µg/mL] | MIC (Bacillus subtilis) [µg/mL] | IC50 [2] [µM] | SMILES |
| --- | --- | --- | --- | --- | --- | --- |
| > 50 | 4.65 | 12.5 (≈ 22.7 µM) | 6.25 (≈ 11.4 µM) | 12.5 (≈ 22.7 µM) | – | CC(CNC(=O)c1ccccc1O)/N=C/c1cc(I)cc(I)c1O (stereo unspecified) |
| – | 26.5 | – | – | – | – | Cc1ccc(C(=O)NCC(C)/N=C/c2cc(I)cc(I)c2O)c(O)c1 (stereo unspecified) |
| – | – | – | – | – | 16 | CC(CNC(=O)c1ccccc1O)/N=C/c1cc(Br)ccc1O (stereo unspecified) |
| – | – | – | – | – | > 133 | CC(CNC(=O)c1cc(Br)ccc1O)/N=C/c1ccccc1O (stereo unspecified) |
| – | > 79.5 | – | – | – | – | CC(CNC(=O)c1cc(Br)ccc1O)/N=C/c1cc(I)cc(I)c1O (stereo unspecified) |
| 0.39 (≈ 0.89 µM) | – | 1.56 (≈ 3.56 µM) | 3.13 (≈ 7.14 µM) | 1.56 (≈ 3.56 µM) | 1.03 | Cc1ccc(C(=O)NCC(C)/N=C/c2cc(I)ccc2O)c(O)c1 (stereo unspecified) |
| – | 56.7 | – | – | – | – | CC(CNC(=O)c1ccccc1O)/N=C/c1c(O)ccc2ccccc12 (stereo unspecified) |
| 6.25 (≈ 14.7 µM) | – | 12.5 (≈ 29.5 µM) | 3.13 (≈ 7.38 µM) | 0.78 (≈ 1.84 µM) | 1.84 | CC(CNC(=O)c1ccccc1O)/N=C/c1cc(I)ccc1O (stereo unspecified) |
| 12.5 (≈ 34.5 µM) | – | > 50 | > 50 | 6.25 (≈ 17.2 µM) | 12.9 | Cc1ccc(C(=O)NCC(C)/N=C/c2c(O)ccc3ccccc23)c(O)c1 (stereo unspecified) |
| 3.13 (≈ 8.21 µM) | 4.59 | 6.25 (≈ 16.4 µM) | 25 (≈ 65.6 µM) | 1.56 (≈ 4.09 µM) | – | Cc1ccc(C(=O)NCC(C)/N=C/c2cc(Cl)cc(Cl)c2O)c(O)c1 (stereo unspecified) |
| – | – | – | – | – | 19.6 | CC(CNC(=O)c1cc(Br)ccc1O)/N=C/c1cc(Cl)cc(Cl)c1O (stereo unspecified) |
| – | 56 | – | – | – | – | CC(CNC(=O)c1cc(Br)ccc1O)/N=C/c1cc(F)ccc1O (stereo unspecified) |
| – | 36.6 | – | – | – | – | CC(CNC(=O)c1cc(Br)ccc1O)/N=C/c1cc(Br)ccc1O (stereo unspecified) |
| – | > 93.5 | – | – | – | – | CC(CNC(=O)c1cc(Br)ccc1O)/N=C/c1cc(Br)cc(Br)c1O (stereo unspecified) |
| 25 (≈ 54.8 µM) | 6.86 | 6.25 (≈ 13.7 µM) | 0.78 (≈ 1.71 µM) | 12.5 (≈ 27.4 µM) | – | CC(CNC(=O)c1ccccc1O)/N=C/c1cc(Br)cc(Br)c1O (stereo unspecified) |
| 12.5 (≈ 37.6 µM) | – | > 50 | 3.13 (≈ 9.41 µM) | > 50 | 16.4 | CC(CNC(=O)c1ccccc1O)/N=C/c1cc(Cl)ccc1O (stereo unspecified) |
| – | 25.6 | – | – | – | – | CC(CNC(=O)c1cc(Br)ccc1O)/N=C/c1c(O)ccc2ccccc12 (stereo unspecified) |
| – | 25.2 | – | – | – | – | Cc1ccc(C(=O)NCC(C)/N=C/c2ccccc2O)c(O)c1 (stereo unspecified) |
| – | 38.3 | – | – | – | – | CC(CNC(=O)c1ccccc1O)/N=C/c1cc(F)ccc1O (stereo unspecified) |
| – | – | – | – | – | 16.2 | Cc1ccc(C(=O)NCC(C)/N=C/c2cc(Br)ccc2O)c(O)c1 (stereo unspecified) |
| – | – | – | – | – | 18.5 | CC(CNC(=O)c1cc(Br)ccc1O)/N=C/c1cc(I)ccc1O (stereo unspecified) |
| 0.39 (≈ 1.06 µM) | 0.844 | 3.13 (≈ 8.52 µM) | 0.2 (≈ 0.545 µM) | 1.56 (≈ 4.25 µM) | – | CC(CNC(=O)c1ccccc1O)/N=C/c1cc(Cl)cc(Cl)c1O (stereo unspecified) |
| – | 24.9 | – | – | – | – | Cc1ccc(C(=O)NCC(C)/N=C/c2cc(Cl)ccc2O)c(O)c1 (stereo unspecified) |
| 0.78 (≈ 1.66 µM) | – | > 50 | 12.5 (≈ 26.6 µM) | 3.13 (≈ 6.66 µM) | 11.4 | Cc1ccc(C(=O)NCC(C)/N=C/c2cc(Br)cc(Br)c2O)c(O)c1 (stereo unspecified) |
| 6.25 (≈ 18.9 µM) | – | 12.5 (≈ 37.8 µM) | > 50 | 3.13 (≈ 9.47 µM) | 17.1 | Cc1ccc(C(=O)NCC(C)/N=C/c2cc(F)ccc2O)c(O)c1 (stereo unspecified) |
| – | – | – | – | – | > 121 | CC(CNC(=O)c1cc(Br)ccc1O)/N=C/c1cc(Cl)ccc1O (stereo unspecified) |
| – | 27.3 | – | – | – | – | CC(CNC(=O)c1ccccc1O)/N=C/c1ccccc1O (stereo unspecified) |

| SMILES | MIC (Escherichia coli) [µg/mL] | IC50 [1] [µM] | MIC (Staphylococcus aureus) [µg/mL] | MIC (Pseudomonas aeruginosa) [µg/mL] | MIC (Bacillus subtilis) [µg/mL] | IC50 [2] [µM] |
| --- | --- | --- | --- | --- | --- | --- |
| NC[C@H]1O[C@H](O[C@H]2[C@H](O)[C@@H](O[C@H]3O[C@H](CO)[C@@H](O)[C@H](N)[C@H]3O)[C@H](N)C[C@@H]2N)[C@H](O)[C@@H](O)[C@@H]1O [KANAMYCIN] | 3.13 (≈ 6.46 µM) | – | 1.56 (≈ 3.22 µM) | 3.13 (≈ 6.46 µM) | 1.56 (≈ 3.22 µM) | – |
